# Assay results: publication PMC5538437 (Genes & Development, 2017)
# Positions count from the first letter of the chain named.
# T1: 4EHP–GYF2 (35–105) complex (Homo sapiens, UniProt O60573+Q6Y7W6)
# T1 sequence (O60573 52-234): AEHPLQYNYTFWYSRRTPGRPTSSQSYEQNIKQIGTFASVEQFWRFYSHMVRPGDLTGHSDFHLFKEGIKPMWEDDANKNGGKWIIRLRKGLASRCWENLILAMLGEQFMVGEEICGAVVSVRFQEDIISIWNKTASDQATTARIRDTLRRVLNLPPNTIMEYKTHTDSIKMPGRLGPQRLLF
# T1 sequence (Q6Y7W6 35-105 partner limits assumed): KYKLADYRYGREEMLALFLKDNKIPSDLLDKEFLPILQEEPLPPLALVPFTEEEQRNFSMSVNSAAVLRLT
# T2: 4EHP RE-LL–4E-BP1 complex (Homo sapiens, UniProt O60573, E149L/R103L)
# T2 sequence (O60573 52-234 R103L/E149L): T1 sequence (O60573 52-234) with R52L, E98L
# T3: 4EHP–4E-BP1 complex (Homo sapiens, UniProt O60573)
# T3 sequence (O60573 52-234): T1 sequence (O60573 52-234)
# B1: GYF2 C+L+NC+A: GYF2 residues K35–T105, complete 4EHP-binding region (peptide)
# chain: T1 sequence (Q6Y7W6 35-105 partner limits assumed)
# modifications: left off: MBP, N-terminal, state not stated | GB1, C-terminal, kept
# B2: GYF2: Hs GIGYF2 Q6Y7W6-1, full-length (1–1299) (protein)
# chain: MAAETQTLNFGPEWLRALSSGGSITSPPLSPALPKYKLADYRYGREEMLALFLKDNKIPSDLLDKEFLPILQEEPLPPLALVPFTEEEQRNFSMSVNSAAVLRLTGRGGGGTVVGAPRGRSSSRGRGRGRGECGFYQRSFDEVEGVFGRGGGREMHRSQSWEERGDRRFEKPGRKDVGRPNFEEGGPTSVGRKHEFIRSESENWRIFREEQNGEDEDGGWRLAGSRRDGERWRPHSPDGPRSAGWREHMERRRRFEFDFRDRDDERGYRRVRSGSGSIDDDRDSLPEWCLEDAEEEMGTFDSSGAFLSLKKVQKEPIPEEQEMDFRPVDEGEECSDSEGSHNEEAKEPDKTNKKEGEKTDRVGVEASEETPQTSSSSARPGTPSDHQSQEASQFERKDEPKTEQTEKAEEETRMENSLPAKVPSRGDEMVADVQQPLSQIPSDTASPLLILPPPVPNPSPTLRPVETPVVGAPGMGSVSTEPDDEEGLKHLEQQAEKMVAYLQDSALDDERLASKLQEHRAKGVSIPLMHEAMQKWYYKDPQGEIQGPFNNQEMAEWFQAGYFTMSLLVKRACDESFQPLGDIMKMWGRVPFSPGPAPPPHMGELDQERLTRQQELTALYQMQHLQYQQFLIQQQYAQVLAQQQKAALSSQQQQQLALLLQQFQTLKMRISDQNIIPSVTRSVSVPDTGSIWELQPTASQPTVWEGGSVWDLPLDTTTPGPALEQLQQLEKAKAAKLEQERREAEMRAKREEEERKRQEELRRQQEEILRRQQEEERKRREEEELARRKQEEALRRQREQEIALRRQREEEERQQQEEALRRLEERRREEEERRKQEELLRKQEEEAAKWAREEEEAQRRLEENRLRMEEEAARLRHEEEERKRKELEVQRQKELMRQRQQQQEALRRLQQQQQQQQLAQMKLPSSSTWGQQSNTTACQSQATLSLAEIQKLEEERERQLREEQRRQQRELMKALQQQQQQQQQKLSGWGNVSKPSGTTKSLLEIQQEEARQMQKQQQQQQQHQQPNRARNNTHSNLHTSIGNSVWGSINTGPPNQWASDLVSSIWSNADTKNSNMGFWDDAVKEVGPRNSTNKNKNNASLSKSVGVSNRQNKKVEEEEKLLKLFQGVNKAQDGFTQWCEQMLHALNTANNLDVPTFVSFLKEVESPYEVHDYIRAYLGDTSEAKEFAKQFLERRAKQKANQQRQQQQLPQQQQQQPPQQPPQQPQQQDSVWGMNHSTLHSVFQTNQSNNQQSNFEAVQSGKKKKKQKMVRADPSLLGFSVNASSERLNMGEIETLDDY
# Assays:
# [1] = tested on: R-Luc-ARE-A90-MALAT1 reporter; type: cell-based, human; details: λN-HA-TTPΔNIM with GFP-GYF2 and/or λN-HA-4EHP, GYF1/2-null HEK293T cells
# Outline: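 Wild-type and GYF1/2-null HEK293T cells received 1 µg R-Luc-ARE-A90-MALAT1 reporter and 0.25 µg F-Luc-GFP control. Where indicated, they also received 50 ng λN-HA-TTPΔNIM, 0.2 µg GFP-MBP, 1 µg GFP-GYF2 (wild type or C*) and 0.5 µg λN-HA-4EHP. Dual luciferase was measured 2 d post-transfection. R-Luc/F-Luc was set to 100% without TTP for each cell line.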
# [2] = tested on: R-Luc-6xMS2-A95-MALAT1 reporter; assay: Tethering assay, R-Luc-6xMS2-A95-MALAT1 reporter, HEK293T cells; type: cell-based, human; details: MS2-HA-GYF2, HEK293T cells
# Outline: (§1)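 HEK293T cells transfected with 0.25 µg F-Luc-GFP control plasmid, 0.5 µg R-Luc-6xMS2-A95-MALAT1 reporter (or R-Luc-A95-MALAT1, lacking MS2 sites), 0.25 µg GFP-MBP, and 0.3 µg MS2-HA or 1 µg MS2-HA-GYF2 (wild type or canonical mutant) plasmid. Dual luciferase read 2 d post-transfection. R-Luc normalized to F-Luc, set to 100% for MS2-HA. Mean ± SD of three independent experiments.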
# [3] = biological target: T1, 4EHP–GYF2 (35–105) complex; assay: ITC, m7GpppG cap analog vs 4EHP–GYF2 complex; type: binding; details: 20 mM HEPES pH 7.5, 200 mM NaCl
# [4] = biological target: T2, 4EHP RE-LL–4E-BP1 complex; assay: Competition assay, preassembled 4EHP RE-LL–4E-BP1 complex; type: biochemical; details: after 60 min of incubation with equimolar GYF2 fragment
# [5] = tested on: R-Luc-5BoxB-A95-MALAT1 reporter; type: cell-based, human; details: λN-HA-4EHP with GFP-MBP or GFP-GYF2, GYF1/2-null HEK293T cells
# Outline: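 GYF1/2-null and control HEK293T cells were seeded at 0.6 × 10^6 cells per well and lipofected. Each well received 0.25 µg F-Luc-GFP control, 0.5 µg R-Luc-5BoxB-A95-MALAT1 reporter, and 0.3 µg λN-HA or 0.7 µg λN-HA-4EHP. Cells also got 0.25 µg GFP-MBP, 1.8 µg GFP-GYF2 wild type or 1.2 µg C* mutant. Luciferases were read after 2 d. R-Luc/F-Luc was set to 100% for λN-HA. Mean ± SD, three independent experiments.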
# [6] = tested on: R-Luc-A95-MALAT1 reporter; assay: Tethering assay, reporter lacking the MS2-binding sites; type: cell-based, human; details: MS2-HA-GYF2, HEK293T cells
# Outline: as §1
# [7] = biological target: T3, 4EHP–4E-BP1 complex; assay: Competition assay, preassembled 4EHP–4E-BP1 complex; type: biochemical; details: competition assay with equimolar GYF2 fragment
Molecule,"TTP-mediated repression of the ARE reporter, GYF1/2-null cells [1]",repression of MS2 reporter expression [2],effect on 4EHP's affinity for the m7GpppG cap analog [3],4E-BP1 displaced from 4EHP RE-LL [4],repression of tethered reporter by 4EHP in GYF1/2-null cells [5],effect on reporter lacking the MS2-binding sites [6],competitive advantage over 4E-BP1 for binding to 4EHP [7]
"GYF2 C: GYF2 residues K35–K54, canonical 4EHP-binding region (KYKLADYRYGREEMLALFLK; UniProt Q6Y7W6 35-54, looked up, fragment)",No restoration was observed,still repressed the expression of the R-Luc-6xMS2-A95-MALAT1 reporter as efficiently as wild-type GYF2,,,,,
B1,,,did not increase the affinity of 4EHP for an m^7GpppG cap analog,40%,,,
B2,,repressed mRNA reporter expression in tethering assays,,,restored by transient expression of wild-type GFP-tagged GYF2,did not repress a reporter lacking the MS2-binding sites,the auxiliary sequences afford GYF2 a competitive advantage over 4E-BP1 for binding to 4EHP
